# Source: ChEMBL document CHEMBL2384914, “Synthetic tactics of new class of 4-aminothieno[2,3-d]pyrimidine-6-carbonitrile derivatives acting as antimicrobial agents” (2013)
# Experiments:
# Aspergillus clavatus [1] = assay: Antifungal activity against Aspergillus clavatus MTCC 1323 assessed as growth inhibition by broth microdilution method; type: functional
# Aspergillus niger = assay: Antifungal activity against Aspergillus niger MTCC 282 assessed as growth inhibition by broth microdilution method; type: functional
# In short: (§1)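 Fungal MTCC cultures were tested by broth microdilution with DMSO-diluted drug in serial dilutions, as a primary screen followed by a second dilution set for actives. MIC was the lowest concentration inhibiting growth. Each experiment was run three times and the MICs averaged.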
# Candida albicans = assay: Antifungal activity against Candida albicans MTCC 227 assessed as growth inhibition by broth microdilution method; type: functional; in short: as §1
# Streptococcus pyogenes = assay: Antibacterial activity against Streptococcus pyogenes MTCC 442 assessed as growth inhibition by broth microdilution method; type: functional
# Staphylococcus aureus = assay: Antibacterial activity against Staphylococcus aureus MTCC 96 assessed as growth inhibition by broth microdilution method; type: functional
# Pseudomonas aeruginosa = assay: Antibacterial activity against Pseudomonas aeruginosa MTCC 441 assessed as growth inhibition by broth microdilution method; type: functional
# Escherichia coli = assay: Antibacterial activity against Escherichia coli MTCC 443 assessed as growth inhibition by broth microdilution method; type: functional
# Aspergillus clavatus [2] = details: MTCC 1323
Molecule,MIC (Aspergillus clavatus [1]) [µg/mL],MIC (Aspergillus niger) [µg/mL],MIC (Candida albicans) [µg/mL],MIC (Streptococcus pyogenes) [µg/mL],MIC (Staphylococcus aureus) [µg/mL],MIC (Pseudomonas aeruginosa) [µg/mL],MIC (Escherichia coli) [µg/mL],MIC (Aspergillus clavatus [2]) [µg/mL]
CCN(CC)c1ncnc2sc(C#N)c(-c3ccc(Cl)cc3)c12,> 1000,> 1000,1000,200,200,250,200,–
O=C(O)c1cn(C2CC2)c2cc(N3CCNCC3)c(F)cc2c1=O [CIPROFLOXACIN],–,–,–,50,50,–,25,–
CCOC(=O)N1CCN(c2ncnc3sc(C#N)c(-c4ccc(Cl)cc4)c23)CC1,1000,1000,> 1000,250,250,100,62.5,–
NYSTATIN,–,100,100,–,–,–,–,100
N#Cc1sc2ncnc(Cl)c2c1-c1ccc(Cl)cc1,1000,1000,1000,250,100,250,200,–
N#Cc1sc2ncnc(N3CCNCC3)c2c1-c1ccc(Cl)cc1,> 1000,1000,1000,100,62.5,250,125,–
COC1=CC(=O)C[C@@H](C)[C@]12Oc1c(Cl)c(OC)cc(OC)c1C2=O [GRISEOFULVIN],100,100,500,–,–,–,–,–
N#Cc1sc2ncnc(N3CCN(c4cccc(Cl)c4Cl)CC3)c2c1-c1ccc(Cl)cc1,1000,500,1000,250,250,100,200,–
N#Cc1sc2ncnc(N3CCN(c4nsc5ccccc45)CC3)c2c1-c1ccc(Cl)cc1,> 1000,> 1000,500,200,200,250,100,–
N#Cc1sc2ncnc(N3CCOCC3)c2c1-c1ccc(Cl)cc1,> 1000,> 1000,1000,250,250,200,125,–
NC(=O)c1sc2nc[nH]c(=O)c2c1-c1ccc(Cl)cc1,500,250,> 1000,200,200,200,125,–
N#Cc1sc2nc[nH]c(=O)c2c1-c1ccc(Cl)cc1,> 1000,> 1000,500,250,200,62.5,100,–
Cc1cccc(Nc2ncnc3sc(C#N)c(-c4ccc(Cl)cc4)c23)c1,> 1000,> 1000,> 1000,250,250,200,250,–
N#Cc1sc2ncnc(N3CCCCC3)c2c1-c1ccc(Cl)cc1,> 1000,> 1000,250,200,125,250,250,–
N#Cc1sc2ncnc(Nc3ccccc3Cl)c2c1-c1ccc(Cl)cc1,> 1000,> 1000,500,100,200,62.5,125,–
Cc1ccccc1Nc1ncnc2sc(C#N)c(-c3ccc(Cl)cc3)c12,> 1000,> 1000,> 1000,125,250,200,200,–
N#Cc1sc2ncnc(N3CCN(C(=O)C4COc5ccccc5O4)CC3)c2c1-c1ccc(Cl)cc1 (stereo not drawn),1000,1000,250,125,100,250,100,–
GENTAMICIN,–,–,–,0.5,0.25,1,0.05,–
O=C(N[C@H](CO)[C@H](O)c1ccc([N+](=O)[O-])cc1)C(Cl)Cl [CHLORAMPHENICOL],–,–,–,50,50,50,50,–
NC(=O)c1sc(N)c(C(N)=O)c1-c1ccc(Cl)cc1,> 1000,> 1000,500,200,250,250,200,–
N#Cc1sc2ncnc(NCc3ccccc3)c2c1-c1ccc(Cl)cc1,1000,1000,1000,125,100,250,250,–
CC1(C)S[C@@H]2[C@H](NC(=O)[C@H](N)c3ccccc3)C(=O)N2[C@H]1C(=O)O [AMPICILLIN],–,–,–,100,250,–,100,–
N#Cc1sc2ncnc(Nc3cccc(Cl)c3)c2c1-c1ccc(Cl)cc1,500,500,> 1000,250,200,100,100,–
CCn1cc(C(=O)O)c(=O)c2cc(F)c(N3CCNCC3)cc21 [NORFLOXACIN],–,–,–,10,10,10,10,–
